Reference: ChEMBL document CHEMBL2177098, “Synthesis and evaluation of novel ¹⁸F labeled 2-pyridinylbenzoxazole and 2-pyridinylbenzothiazole derivatives as ligands for positron emission tomography (PET) imaging of β-amyloid plaques” (J Med Chem, 2012)

Legend:
[1] = Displacement of [125I]-IMPY from amyloid beta (1 to 42) fibrils after 2 hrs by gamma-counting analysis
Procedure, shortened: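 Competition binding with aggregated Aβ1-42 fibrils and [125I]IMPY (60000−100000 cpm/100 μL) in 0.05% BSA (1 mL total); inhibitors 10⁻⁴−10^−8.5 M in ethanol. Incubated 37 °C for 2 h, then GF/B vacuum filtration with PBS (0.02 M, pH 7.4) washes and γ counting. Three repeats; IC50 converted to Ki by Cheng−Prusoff.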

[2] = system: Brain; test: Ratio of drug uptake in brain at 2 mins to drug uptake in brain at 60 mins in CD1 mouse at 10 uCi, iv; assay type: ADME, organism-based; settings: in vivo
Procedure, shortened: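 Normal male ICR mice (5 weeks, about 20 g) received the 18F-labelled tracer in saline, 370 KBq per 100 μL, by tail-vein injection. Five mice per time point were killed at 2, 10, 30 and 60 min. Organs were weighed and gamma-counted against diluted aliquots of the injected dose to give % dose/g. The ratio is brain uptake at 2 min over brain uptake at 60 min.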

CNc1ccc(/C=C/c2ccc(OCCOCCOCC[18F])nc2)cc1 [FLORBETAPIR F 18]
Ki [1]: 2.87 nM | Ratio [2]: 3.9
